The values that follow come from ChEMBL document CHEMBL2010673, “Structure-activity relationship of pyrrole based S-nitrosoglutathione reductase inhibitors: carboxamide modification” (Bioorg Med Chem Lett, 2012).

One data set concerns A549. Briefly: Cytotoxicity against human A549 cells after 48 hrs by MTS assay. It counts as cell-based. The following applies: A549, 48 h. On the technique in general: Tetrazolium assays rely on reduction of a dye to a coloured formazan, in cell work by metabolically active cells.
In data set [1] the target is Mu-type opioid receptor (Homo sapiens) (UniProt P35372). Briefly: Inhibition of Mu opioid receptor at 10 uM by radioligand displacement assay. The method, boiled down:
(§1)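 Off-target radioligand binding panel. Test compound at 10 µM. Each assay had at least 6 control wells, with or without vehicle, for soluble compounds. Values are percent inhibition of radioligand binding. ≥50% inhibition was scored as a positive response.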

Data set [2] addresses Melanocortin receptor 4 (Homo sapiens) (UniProt P32245). Briefly: Inhibition of MC4 receptor at 10 uM by radioligand displacement assay. Summed up:
as §1
(In general: Loss of bound radioactivity is the signal in a displacement assay; it reports binding, not function.)

For data set [3], the target named is D(2) dopamine receptor (Homo sapiens) (UniProt P14416). Briefly: Inhibition of D2S receptor at 10 uM by radioligand displacement assay. The method, boiled down: as §1
For data set [4], the target named is Vasopressin V1a receptor (Homo sapiens) (UniProt P37288). The data set can be described thus: Inhibition of V1a receptor at 10 uM by radioligand displacement assay. The method, boiled down:
as §1

For data set [5], the target named is C-X-C chemokine receptor type 2 (Homo sapiens) (UniProt P25025). The data set can be described thus: Inhibition of CXCR2 receptor at 10 uM by radioligand displacement assay. Summed up:
as §1

For data set [6], the target named is Sodium-dependent serotonin transporter (Homo sapiens) (UniProt P31645). Briefly: Inhibition of 5HT transporter at 10 uM by radioligand displacement assay. Summed up:
as §1

Data set [7] has as its target 5-hydroxytryptamine receptor 5A (Homo sapiens) (UniProt P47898). The data set can be described thus: Inhibition of 5HT5A receptor at 10 uM by radioligand displacement assay. Summed up:
as §1

Data set [8] deals with Cannabinoid receptor 1 (Homo sapiens) (UniProt P21554). The data set can be described thus: Inhibition of CB1 receptor at 10 uM by radioligand displacement assay. Summed up: as §1
Data set [9] addresses Histamine H2 receptor (Homo sapiens) (UniProt P25021). Briefly: Inhibition of H2 receptor at 10 uM by radioligand displacement assay. The method, boiled down:
as §1

Data set [10] has as its target 5-hydroxytryptamine receptor 2B (Homo sapiens) (UniProt P41595). Briefly: Inhibition of 5HT2b receptor at 10 uM by radioligand displacement assay. The method, boiled down: as §1
Data set [11] has as its target 5-hydroxytryptamine receptor 3A (Homo sapiens) (UniProt P46098). Briefly: Inhibition of 5HT3 receptor at 10 uM by radioligand displacement assay. Summed up: as §1
Data set [12] has as its target 5-hydroxytryptamine receptor 7 (Homo sapiens) (UniProt P34969). Briefly: Inhibition of 5HT7 receptor at 10 uM by radioligand displacement assay. The method, boiled down:
as §1

Data set [13] can be described thus: Toxicity in iv dosed CD1 mouse administered qd for 5 days. It counts as organism-based. Conditions: in vivo. The method, boiled down:
(§2)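 Male CD-1 mice dosed IV once daily for 5 days at 1, 10 or 50 mg/kg. Toxicity judged by histology of liver, spleen and thymus, and a no-observed-adverse-effect level (NOAEL) derived from the study.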

For data set [14], the system named is Mus musculus. Briefly: Toxicity in CD1 mouse assessed as adverse effect in spleen at 10 mg/kg, iv qd administered for 5 days. In kind it is organism-based. Details: dose 10 mg/kg, route intravenous. The following applies: in vivo, 120 h. Summed up: as §2
In data set [15] the test system is Mus musculus. Briefly: Antiasthamatic activity against ovalbumin-induced asthma in ovalbumin-sensitized BALB/c mouse assessed as inhibition of methacholine-induced bronchoconstriction at 1 mg/kg, iv administered 24 hrs prior to methacholine-challenge by plethysmography. It counts as functional, organism-based. The arrangement: dose 1 mg/kg. Summed up:
(§3)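 Mice made asthmatic by ovalbumin exposure. A single 1 mg/kg IV dose was given 24 h before aerosolized methacholine challenge. Controls received IV PBS vehicle or three inhaled doses of Combivent (5.2 mg/kg albuterol + 0.9 mg/kg ipratropium) at 48, 24 and 1 h before challenge. Bronchoconstriction was read by whole-body plethysmography, and eosinophils were counted in BALF. Data are mean ± SEM, 10 mice per group.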

For data set [16], the system named is Mus musculus. The data set can be described thus: Toxicity in CD1 mouse assessed as adverse effect in spleen at 50 mg/kg, iv qd administered for 5 days. The arrangement: dose 50 mg/kg, route intravenous. Conditions: in vivo, 120 h. In kind it is organism-based. The method, boiled down: as §2
The subject of data set [17] is Mus musculus. Briefly: Antiasthamatic activity against ovalbumin-induced asthma in ovalbumin-sensitized BALB/c mouse assessed as inhibition of methacholine-induced eosinophil infiltration in bronchoalveolar lavage fluid at 1 mg/kg, iv administered 24 hrs prior to methacholine-challenge by light microscopy. In kind it is functional, organism-based. Details: dose 1 mg/kg. Conditions: Lung. Summed up:
as §3

Data set [18] deals with Mus musculus. The data set can be described thus: Toxicity in CD1 mouse assessed as adverse effect in thymus at 10 mg/kg, iv qd administered for 5 days. In kind it is organism-based. Details: dose 10 mg/kg, route intravenous. The following applies: in vivo, 120 h. The method, boiled down:
as §2

Data set [19] relates to Mus musculus. The data set can be described thus: Toxicity in CD1 mouse assessed as adverse effect in liver at 50 mg/kg, iv qd administered for 5 days. It counts as organism-based. Details: dose 50 mg/kg, route intravenous. The following applies: in vivo, 120 h. Summed up: as §2
Data set [20] relates to Mus musculus. Briefly: Toxicity in CD1 mouse assessed as adverse effect in liver at 10 mg/kg, iv qd administered for 5 days. The arrangement: dose 10 mg/kg, route intravenous. It counts as organism-based. The following applies: in vivo, 120 h. The method, boiled down: as §2
Data set [21] relates to Mus musculus. Briefly: Toxicity in CD1 mouse assessed as adverse effect in thymus at 50 mg/kg, iv qd administered for 5 days. In kind it is organism-based. The arrangement: dose 50 mg/kg, route intravenous. Conditions: in vivo, 120 h. The method, boiled down: as §2
Data set [22] concerns Mus musculus. Briefly: Toxicity in CD1 mouse assessed as adverse effect in thymus iv qd administered for 5 days. The following applies: in vivo, 120 h.

Active and inactive are the calls of the source. The calls are words filed in the database; no cut-off is given here.

Sequence of Melanocortin receptor 4 (Homo sapiens) (P32245 whole entry): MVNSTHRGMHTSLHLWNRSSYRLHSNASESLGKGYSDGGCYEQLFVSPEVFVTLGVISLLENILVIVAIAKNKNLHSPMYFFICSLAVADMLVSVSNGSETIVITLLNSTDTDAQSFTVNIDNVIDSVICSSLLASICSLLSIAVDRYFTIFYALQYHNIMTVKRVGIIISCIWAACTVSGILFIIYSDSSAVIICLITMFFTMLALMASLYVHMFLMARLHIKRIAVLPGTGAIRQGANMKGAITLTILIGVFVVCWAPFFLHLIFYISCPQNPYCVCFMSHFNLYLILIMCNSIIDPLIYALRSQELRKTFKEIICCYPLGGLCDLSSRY
Sequence of D(2) dopamine receptor (Homo sapiens) (P14416 whole entry): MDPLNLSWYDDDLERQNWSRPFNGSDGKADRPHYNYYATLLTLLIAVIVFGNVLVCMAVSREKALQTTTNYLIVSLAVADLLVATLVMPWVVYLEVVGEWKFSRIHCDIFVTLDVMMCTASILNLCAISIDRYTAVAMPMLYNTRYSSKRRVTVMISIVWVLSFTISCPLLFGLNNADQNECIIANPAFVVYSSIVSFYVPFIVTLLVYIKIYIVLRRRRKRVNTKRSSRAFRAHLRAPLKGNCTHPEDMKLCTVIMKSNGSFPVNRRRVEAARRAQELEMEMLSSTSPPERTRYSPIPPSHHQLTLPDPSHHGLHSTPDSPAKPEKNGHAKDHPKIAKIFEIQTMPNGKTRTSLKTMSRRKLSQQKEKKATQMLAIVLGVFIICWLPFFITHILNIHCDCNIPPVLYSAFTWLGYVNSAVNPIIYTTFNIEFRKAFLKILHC
Sequence of Cannabinoid receptor 1 (Homo sapiens) (P21554 whole entry): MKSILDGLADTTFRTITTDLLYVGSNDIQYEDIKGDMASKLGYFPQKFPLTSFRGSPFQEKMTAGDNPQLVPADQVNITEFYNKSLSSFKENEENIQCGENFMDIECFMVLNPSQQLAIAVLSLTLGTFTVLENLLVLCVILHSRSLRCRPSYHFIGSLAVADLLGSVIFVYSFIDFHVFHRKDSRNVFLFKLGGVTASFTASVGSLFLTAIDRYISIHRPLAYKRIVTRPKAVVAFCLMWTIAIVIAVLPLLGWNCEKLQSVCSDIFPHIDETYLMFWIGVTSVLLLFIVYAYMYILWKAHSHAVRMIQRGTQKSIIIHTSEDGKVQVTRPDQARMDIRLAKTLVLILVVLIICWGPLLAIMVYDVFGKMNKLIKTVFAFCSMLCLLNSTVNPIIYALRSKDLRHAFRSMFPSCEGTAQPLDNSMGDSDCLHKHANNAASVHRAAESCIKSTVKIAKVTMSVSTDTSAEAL
Sequence of 5-hydroxytryptamine receptor 5A (Homo sapiens) (P47898 whole entry): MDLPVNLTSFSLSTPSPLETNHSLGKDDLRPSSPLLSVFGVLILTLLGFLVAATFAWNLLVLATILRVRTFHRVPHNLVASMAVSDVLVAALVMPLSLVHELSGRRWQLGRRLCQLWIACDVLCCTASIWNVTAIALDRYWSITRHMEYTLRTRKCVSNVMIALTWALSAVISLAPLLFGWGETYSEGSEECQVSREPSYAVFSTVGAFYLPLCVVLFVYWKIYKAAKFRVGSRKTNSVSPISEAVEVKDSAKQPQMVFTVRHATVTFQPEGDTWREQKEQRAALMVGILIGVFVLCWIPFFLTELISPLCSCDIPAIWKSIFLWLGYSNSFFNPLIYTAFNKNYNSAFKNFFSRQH
Sequence of 5-hydroxytryptamine receptor 7 (Homo sapiens) (P34969 whole entry): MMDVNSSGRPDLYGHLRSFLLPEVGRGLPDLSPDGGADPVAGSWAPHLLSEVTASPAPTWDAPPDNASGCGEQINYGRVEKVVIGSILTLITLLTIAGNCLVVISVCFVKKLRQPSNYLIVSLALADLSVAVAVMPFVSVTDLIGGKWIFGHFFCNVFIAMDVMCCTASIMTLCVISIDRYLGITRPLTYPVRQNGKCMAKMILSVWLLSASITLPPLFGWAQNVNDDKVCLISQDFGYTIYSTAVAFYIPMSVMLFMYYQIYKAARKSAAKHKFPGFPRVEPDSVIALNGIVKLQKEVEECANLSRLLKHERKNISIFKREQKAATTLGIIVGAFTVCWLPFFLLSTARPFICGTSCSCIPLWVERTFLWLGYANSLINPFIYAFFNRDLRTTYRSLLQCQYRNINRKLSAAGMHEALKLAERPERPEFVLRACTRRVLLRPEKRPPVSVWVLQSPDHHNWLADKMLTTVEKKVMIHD
Sequence of Mu-type opioid receptor (Homo sapiens) (P35372 whole entry): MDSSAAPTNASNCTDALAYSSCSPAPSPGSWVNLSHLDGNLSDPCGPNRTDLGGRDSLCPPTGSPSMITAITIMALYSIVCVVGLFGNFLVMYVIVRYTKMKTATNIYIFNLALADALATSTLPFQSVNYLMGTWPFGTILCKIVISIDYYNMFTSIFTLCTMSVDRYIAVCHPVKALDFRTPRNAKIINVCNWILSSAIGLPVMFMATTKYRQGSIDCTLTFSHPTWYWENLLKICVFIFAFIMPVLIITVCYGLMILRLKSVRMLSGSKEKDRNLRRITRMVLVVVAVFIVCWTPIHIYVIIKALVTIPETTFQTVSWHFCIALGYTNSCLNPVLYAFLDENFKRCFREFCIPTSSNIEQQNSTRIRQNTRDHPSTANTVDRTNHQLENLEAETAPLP
Sequence of Histamine H2 receptor (Homo sapiens) (P25021 whole entry): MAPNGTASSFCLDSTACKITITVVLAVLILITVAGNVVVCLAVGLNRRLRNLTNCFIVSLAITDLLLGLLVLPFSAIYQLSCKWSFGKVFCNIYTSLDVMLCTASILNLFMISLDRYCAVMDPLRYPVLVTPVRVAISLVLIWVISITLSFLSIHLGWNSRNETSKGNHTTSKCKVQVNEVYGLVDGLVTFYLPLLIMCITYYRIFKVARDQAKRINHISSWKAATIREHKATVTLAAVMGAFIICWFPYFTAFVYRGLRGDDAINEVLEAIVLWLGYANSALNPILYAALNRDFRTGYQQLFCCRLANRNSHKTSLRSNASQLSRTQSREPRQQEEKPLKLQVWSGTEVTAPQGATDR
Sequence of 5-hydroxytryptamine receptor 2B (Homo sapiens) (P41595 whole entry): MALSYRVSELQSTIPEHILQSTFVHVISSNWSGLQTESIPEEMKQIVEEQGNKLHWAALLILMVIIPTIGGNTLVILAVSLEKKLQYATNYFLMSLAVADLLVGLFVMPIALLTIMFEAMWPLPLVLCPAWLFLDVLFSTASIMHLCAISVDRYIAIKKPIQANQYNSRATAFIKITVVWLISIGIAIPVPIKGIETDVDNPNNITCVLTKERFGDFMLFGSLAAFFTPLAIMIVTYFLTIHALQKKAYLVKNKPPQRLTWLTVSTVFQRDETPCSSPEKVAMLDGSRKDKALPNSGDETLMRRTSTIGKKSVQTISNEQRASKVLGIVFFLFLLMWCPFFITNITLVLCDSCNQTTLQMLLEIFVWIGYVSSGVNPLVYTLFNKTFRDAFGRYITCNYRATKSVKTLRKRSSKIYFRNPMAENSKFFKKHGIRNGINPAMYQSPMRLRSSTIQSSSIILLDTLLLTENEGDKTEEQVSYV
Sequence of C-X-C chemokine receptor type 2 (Homo sapiens) (P25025 whole entry): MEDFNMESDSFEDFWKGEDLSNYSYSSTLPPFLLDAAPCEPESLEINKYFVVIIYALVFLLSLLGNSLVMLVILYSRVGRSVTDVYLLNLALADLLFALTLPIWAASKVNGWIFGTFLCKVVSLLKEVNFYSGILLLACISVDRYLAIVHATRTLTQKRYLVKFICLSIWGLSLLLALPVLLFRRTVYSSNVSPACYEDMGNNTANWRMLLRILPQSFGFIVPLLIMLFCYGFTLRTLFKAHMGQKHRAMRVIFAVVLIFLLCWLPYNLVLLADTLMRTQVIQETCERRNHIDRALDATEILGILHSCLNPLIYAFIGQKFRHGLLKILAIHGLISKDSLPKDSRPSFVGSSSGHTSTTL
Sequence of Vasopressin V1a receptor (Homo sapiens) (P37288 whole entry, looked up): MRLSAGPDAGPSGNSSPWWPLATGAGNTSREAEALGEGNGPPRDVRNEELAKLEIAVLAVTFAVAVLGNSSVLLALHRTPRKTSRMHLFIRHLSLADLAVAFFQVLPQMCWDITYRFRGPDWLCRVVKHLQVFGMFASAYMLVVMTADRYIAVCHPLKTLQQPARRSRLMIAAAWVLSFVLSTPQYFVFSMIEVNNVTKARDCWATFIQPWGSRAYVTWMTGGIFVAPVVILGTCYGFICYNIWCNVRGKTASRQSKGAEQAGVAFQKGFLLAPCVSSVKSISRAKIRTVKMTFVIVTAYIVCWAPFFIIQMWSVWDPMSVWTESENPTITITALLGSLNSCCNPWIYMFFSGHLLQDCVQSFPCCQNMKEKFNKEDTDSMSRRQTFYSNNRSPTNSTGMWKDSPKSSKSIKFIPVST
Sequence of Sodium-dependent serotonin transporter (Homo sapiens) (P31645 whole entry, looked up): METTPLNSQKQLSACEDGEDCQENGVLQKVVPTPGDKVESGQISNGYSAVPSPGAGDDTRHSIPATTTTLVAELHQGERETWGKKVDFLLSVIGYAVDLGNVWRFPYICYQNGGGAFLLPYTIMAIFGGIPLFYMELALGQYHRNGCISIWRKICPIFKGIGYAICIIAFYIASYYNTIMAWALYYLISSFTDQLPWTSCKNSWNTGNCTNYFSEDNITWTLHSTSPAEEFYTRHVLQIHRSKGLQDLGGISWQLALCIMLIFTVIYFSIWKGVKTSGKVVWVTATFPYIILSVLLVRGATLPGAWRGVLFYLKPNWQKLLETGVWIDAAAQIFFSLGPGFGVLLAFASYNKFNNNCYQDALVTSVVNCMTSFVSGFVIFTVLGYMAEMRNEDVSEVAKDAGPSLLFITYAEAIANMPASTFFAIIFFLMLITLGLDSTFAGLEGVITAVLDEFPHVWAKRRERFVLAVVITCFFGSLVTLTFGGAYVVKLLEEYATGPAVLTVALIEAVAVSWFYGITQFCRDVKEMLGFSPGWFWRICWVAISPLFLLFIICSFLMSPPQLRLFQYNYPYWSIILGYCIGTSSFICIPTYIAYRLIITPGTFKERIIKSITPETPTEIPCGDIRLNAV

As usually defined, the IC50 is the concentration needed to halve the response being measured. High values mean lower potency, low ones higher potency. In turn, `Cc1cc(NS(C)(=O)=O)ccc1-n1c(CCC(=O)O)ccc1-c1ccc(-n2ccnc2)cc1` returned a 50% inhibitory concentration (IC50) in the data set on A549 above 150 µM. Further, the inhibition result in data set [1], in data set [2], in [3], in data set [4], in data set [5] and in data set [6] was “inactive” each time. In addition, the inhibition result in data set [7], in data set [8], in [9], in data set [10], in [11] and in data set [12] was “inactive” in each case.

As usually defined, the NOAEL is the highest tested level that showed no adverse finding. In the data set with A549, `Cc1cc(NS(C)(=O)=O)ccc1-n1c(CCC(=O)O)ccc1-c1ccc(-n2ccnc2C)s1` had a half-maximal inhibitory concentration (IC50) above 150 µM. The inhibition result in data set [1], in [2], in [3], in data set [4], in data set [5] and in data set [6] was “inactive” in each case. Also, the inhibition result in data set [7], in data set [8], in data set [9], in data set [10], in data set [11] and in data set [12] was “inactive” throughout. This molecule showed an NOAEL at 120 h in data set [13] of 1 mg/kg/day. The Activity result in the data set with Mus musculus [14], in the data set with Mus musculus [16], in the data set with Mus musculus [18], in the data set on Mus musculus [19], in the data set on Mus musculus [20] and in the data set on Mus musculus [21] was “Toxic” each time. The Activity entry with Mus musculus [22] is listed as “Toxic”. In addition, the outcome with Mus musculus [15] and in the data set with Mus musculus [17] was Active.
